Measurements reported in ChEMBL document CHEMBL1139454, “NMR structural characterization of peptide inhibitors bound to the Hepatitis C virus NS3 protease: design of a new P2 substituent” (J Med Chem, 2004).
pIC50: −log10 of the molar value. Non-standard residues stand in square brackets, D forms with d. Residues, ends and D or L forms follow the SMILES beside them. Nva = CCC[C@H](N)C(=O)O

System: not listed separately
Test: Inhibitory activity against hepatitis C virus (NS3 protease
Design: species or system Hepacivirus hominis
Summary of the method: (§1)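 Genotype 1b NS3–NS4A heterodimer at 1.5 nM, incubated 45 min at 23 °C with serially diluted inhibitor and 5 μM internally quenched fluorogenic substrate anthranilyl-DDIVPAbu[C(O)-O]-AMY(3-NO₂)TW-OH. Buffer was 50 mM Tris-HCl pH 8.0, 0.25 M sodium citrate, 0.01% n-dodecyl-β-D-maltoside, 1 mM TCEP. Stopped with 1 M MES pH 5.8; product fluorescence read at ex 320/em 405 nm. IC50 from Hill-model nonlinear fit of % inhibition.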

pIC50	SMILES
3.82	CCC[C@H](NC(=O)[C@@H]1CCCN1C(=O)[C@@H](NC(=O)[C@@H](NC(=O)[C@H](CC(=O)O)NC(=O)[C@H](CC(=O)O)NC(C)=O)[C@@H](C)CC)C(C)C)C(=O)O (Ac-DDIVP[Nva]-OH)

Target: NS3 (Hepatitis C virus, UniProt A3EZJ3)
Sequence (A3EZJ3 whole entry): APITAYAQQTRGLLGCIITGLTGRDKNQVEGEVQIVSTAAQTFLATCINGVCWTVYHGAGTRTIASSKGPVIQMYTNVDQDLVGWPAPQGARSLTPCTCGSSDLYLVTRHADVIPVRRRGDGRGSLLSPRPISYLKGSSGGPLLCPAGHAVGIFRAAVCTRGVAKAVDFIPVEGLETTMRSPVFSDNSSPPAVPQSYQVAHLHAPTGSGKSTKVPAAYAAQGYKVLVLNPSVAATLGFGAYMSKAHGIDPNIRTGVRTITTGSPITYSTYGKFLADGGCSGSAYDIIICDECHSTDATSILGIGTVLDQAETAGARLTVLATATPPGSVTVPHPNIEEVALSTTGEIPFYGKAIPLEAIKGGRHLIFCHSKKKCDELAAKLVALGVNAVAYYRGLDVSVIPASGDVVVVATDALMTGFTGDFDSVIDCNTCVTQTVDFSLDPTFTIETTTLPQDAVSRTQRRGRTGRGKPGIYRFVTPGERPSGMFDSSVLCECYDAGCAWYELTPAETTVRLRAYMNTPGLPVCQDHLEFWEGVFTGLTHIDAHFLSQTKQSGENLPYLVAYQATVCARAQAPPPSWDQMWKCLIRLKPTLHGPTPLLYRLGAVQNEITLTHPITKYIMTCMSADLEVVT
Test: Inhibitory activity against hepatitis C virus NS3 protease
Design: species or system Hepacivirus hominis
Summary of the method: as §1

pIC50	SMILES
5.52	C=CC1C[C@]1(NC(=O)[C@@H]1C[C@@H](Oc2cc(-c3ccccc3)nc3ccccc23)CN1C(=O)[C@@H](NC(C)=O)C(C)C)C(=O)O (some centres not stated)
6.96	C=C[C@@H]1C[C@]1(NC(=O)C1CC(Oc2ccnc3ccccc23)CN1C(=O)[C@@H](NC(=O)[C@@H](NC(C)=O)C1CCCCC1)C(C)C)C(=O)O (single isomer, unassigned)
4.28	CC(=O)N[C@H](C(=O)N[C@H](C(=O)N1CC(Oc2cccc(Br)c2)CC1C(=O)NC1(C(=O)O)CC1)C(C)C)C1CCCCC1 (single isomer, unassigned)
5.21	CC(=O)N[C@H](C(=O)N[C@H](C(=O)N1CC(Oc2cccc(-c3ccccc3)c2)CC1C(=O)NC1(C(=O)O)CC1)C(C)C)C1CCCCC1 (single isomer, unassigned)
5.40	CC(=O)N[C@H](C(=O)N[C@H](C(=O)N1CC(Oc2cccc(-c3cccc([N+](=O)[O-])c3)c2)CC1C(=O)NC1(C(=O)O)CC1)C(C)C)C1CCCCC1 (single isomer, unassigned)
5.66	CC(=O)N[C@H](C(=O)N[C@H](C(=O)N1CC(Oc2ccnc3ccccc23)CC1C(=O)NC1(C(=O)O)CC1)C(C)C)C1CCCCC1 (single isomer, unassigned)
6.92	C=C[C@@H]1C[C@]1(NC(=O)C1CC(Oc2cccc(-c3ccccc3)c2)CN1C(=O)[C@@H](NC(=O)[C@@H](NC(C)=O)C1CCCCC1)C(C)C)C(=O)O (single isomer, unassigned)
5.10	CC(=O)N[C@H](C(=O)N[C@H](C(=O)N1CC(Oc2ccnc3cc(C(F)(F)F)ccc23)CC1C(=O)NC1(C(=O)O)CC1)C(C)C)C1CCCCC1 (single isomer, unassigned)
5.40	CC(=O)N[C@H](C(=O)N[C@H](C(=O)N1CC(OCc2cccc3ccccc23)CC1C(=O)NC1(C(=O)O)CC1)C(C)C)C1CCCCC1 (single isomer, unassigned)
6.43	CC(=O)N[C@H](C(=O)N[C@H](C(=O)N1CC(Oc2cc(-c3ccccc3)nc3ccccc23)CC1C(=O)NC1(C(=O)O)CC1)C(C)C)C1CCCCC1 (single isomer, unassigned)
7.89	C=C[C@@H]1C[C@]1(NC(=O)C1CC(Oc2cc(-c3ccccc3)nc3ccccc23)CN1C(=O)[C@@H](NC(=O)[C@@H](NC(C)=O)C1CCCCC1)C(C)C)C(=O)O (single isomer, unassigned)
